Assay results from ChEMBL document CHEMBL1153176, “2,6-Dithienyl-4-furyl pyridines: Synthesis, topoisomerase I and II inhibition, cytotoxicity, structure-activity relationship, and docking study” (Bioorg Med Chem Lett, 2010).
Counter-ions that a name gives are not always drawn.

How the values were obtained:
Bos taurus [1] = species: Bos taurus; test: Inhibition of calf thymus topoisomerase 1-mediated relaxation of supercoiled pBR322 DNA at 20 uM after 30 mins by agarose gel electrophoresis
How it was run: (§1)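 Compound at 20 or 100 μM, 37 °C for 30 min. Stopped with SDS/dye mix, run on 1% agarose in TBE for 10 h, stained with ethidium bromide (0.5 μg/mL).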

Bos taurus [2] = species: Bos taurus; test: Inhibition of calf thymus topoisomerase 1-mediated relaxation of supercoiled pBR322 DNA at 100 uM after 30 mins by agarose gel electrophoresis; how it was run: as §1
[3] = biological target: DNA topoisomerase 2-alpha (Homo sapiens) (UniProt P11388); test: Inhibition of human topoisomerase 2 alpha-mediated relaxation of supercoiled pBR322 DNA at 20 uM after 30 mins by agarose gel electrophoresis
How it was run: (§2)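 Human topo II (0.3 U) with 0.2 μg pBR322 in 50 mM Tris–HCl pH 8.0, 120 mM KCl, 10 mM MgCl2, 0.5 mM ATP, 0.5 mM DTT and BSA. Compound at 20 or 100 μM, 37 °C for 30 min. Stopped with 0.77% SDS/77 mM EDTA, run on 1% agarose at 1.5 V/cm for 10 h in TBE, stained with ethidium bromide.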

[4] = biological target: DNA topoisomerase 2-alpha (Homo sapiens) (UniProt P11388); test: Inhibition of human topoisomerase 2 alpha-mediated relaxation of supercoiled pBR322 DNA at 100 uM after 30 mins by agarose gel electrophoresis; how it was run: as §2
DU-145 = test: Cytotoxicity against human DU145 cells after 3 days; assay type: functional, cell-based; conditions: DU-145, 72 h
How it was run: (§3)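 Cells seeded at 2–4 × 10⁴ per well and held overnight at 37 °C, 5% CO₂ in medium with 10% FBS. On day 1 the medium was replaced with medium holding graded compound concentrations. Absorbance read at 450 nm. IC50 from a four-parameter logistic fit of the 450 nm readings.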

MCF7 = test: Cytotoxicity against human MCF7 cells after 3 days; assay type: functional, cell-based; conditions: MCF7, 72 h; how it was run: as §3
HCT-116 = test: Cytotoxicity against human HCT116 cells after 3 days; assay type: functional, cell-based; conditions: HCT-116, 72 h; how it was run: as §3
MDA-MB-231 = test: Cytotoxicity against human MDA-MB-231 cells after 3 days; assay type: functional, cell-based; conditions: MDA-MB-231, 72 h; how it was run: as §3
HeLa = test: Cytotoxicity against human HeLa cells after 3 days; assay type: functional, cell-based; conditions: 72 h; how it was run: as §3

DNA topoisomerase 2-alpha (Homo sapiens), sequence (P11388 whole entry): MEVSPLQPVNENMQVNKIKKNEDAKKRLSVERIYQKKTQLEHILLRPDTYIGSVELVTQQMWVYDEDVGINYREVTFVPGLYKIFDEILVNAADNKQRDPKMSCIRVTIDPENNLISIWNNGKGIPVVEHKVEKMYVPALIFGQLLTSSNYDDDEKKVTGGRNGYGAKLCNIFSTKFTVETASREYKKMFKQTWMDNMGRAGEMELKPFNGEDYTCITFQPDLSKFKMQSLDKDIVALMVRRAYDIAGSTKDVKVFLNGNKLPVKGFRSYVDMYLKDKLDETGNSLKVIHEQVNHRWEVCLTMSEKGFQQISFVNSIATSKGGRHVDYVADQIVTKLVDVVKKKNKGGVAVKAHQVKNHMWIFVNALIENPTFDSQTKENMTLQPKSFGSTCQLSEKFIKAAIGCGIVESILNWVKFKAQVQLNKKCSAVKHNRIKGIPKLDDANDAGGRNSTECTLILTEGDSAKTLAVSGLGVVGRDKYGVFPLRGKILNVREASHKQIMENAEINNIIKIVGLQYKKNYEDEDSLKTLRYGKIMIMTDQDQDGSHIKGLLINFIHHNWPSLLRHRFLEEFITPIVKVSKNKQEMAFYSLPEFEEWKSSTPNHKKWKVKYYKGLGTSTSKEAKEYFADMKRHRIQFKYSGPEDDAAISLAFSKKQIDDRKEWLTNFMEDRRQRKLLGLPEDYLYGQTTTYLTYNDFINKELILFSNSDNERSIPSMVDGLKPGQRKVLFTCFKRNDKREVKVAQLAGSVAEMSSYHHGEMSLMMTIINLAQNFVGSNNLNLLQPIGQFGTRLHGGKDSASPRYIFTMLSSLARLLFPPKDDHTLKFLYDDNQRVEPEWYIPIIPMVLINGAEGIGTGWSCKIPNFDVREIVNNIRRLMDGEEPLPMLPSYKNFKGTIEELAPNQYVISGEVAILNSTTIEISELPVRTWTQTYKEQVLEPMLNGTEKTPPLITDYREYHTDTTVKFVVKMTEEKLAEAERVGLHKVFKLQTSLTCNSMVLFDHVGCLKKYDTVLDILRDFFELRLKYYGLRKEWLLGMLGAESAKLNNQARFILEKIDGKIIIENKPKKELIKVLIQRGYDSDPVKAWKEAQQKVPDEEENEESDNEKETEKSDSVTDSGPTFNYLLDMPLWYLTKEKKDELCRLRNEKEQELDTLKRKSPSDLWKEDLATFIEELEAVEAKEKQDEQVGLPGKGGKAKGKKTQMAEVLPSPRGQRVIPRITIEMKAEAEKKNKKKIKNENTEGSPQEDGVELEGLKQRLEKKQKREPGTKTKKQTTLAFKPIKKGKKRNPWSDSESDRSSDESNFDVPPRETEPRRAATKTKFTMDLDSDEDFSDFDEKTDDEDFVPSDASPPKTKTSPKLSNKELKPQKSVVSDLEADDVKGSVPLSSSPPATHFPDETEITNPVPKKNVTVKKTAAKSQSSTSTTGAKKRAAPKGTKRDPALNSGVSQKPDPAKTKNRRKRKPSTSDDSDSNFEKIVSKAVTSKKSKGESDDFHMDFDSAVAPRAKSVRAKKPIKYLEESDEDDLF

SMILES | inhibition (Bos taurus [1]) [%] | inhibition (Bos taurus [2]) [%] | inhibition [3] [%] | inhibition [4] [%] | IC50 (DU-145) [µM] | IC50 (MCF7) [µM] | IC50 (HCT-116) [µM] | IC50 (MDA-MB-231) [µM] | IC50 (HeLa) [µM]
c1cc(-c2cc(-c3ccsc3)nc(-c3ccsc3)c2)co1 | 0 | 0 | 4 | 12 |  |  |  |  | 
Cc1ccc(-c2cc(-c3ccsc3)nc(-c3ccsc3)c2)o1 | 0 | 0 | 0 | 5 |  |  |  |  | 
Clc1ccc(-c2cc(-c3ccsc3)nc(-c3ccsc3)c2)o1 | 0 | 14 | 0 | 8 |  |  |  |  | 
COc1cc([C@@H]2c3cc4c(cc3[C@@H](O[C@@H]3O[C@@H]5CO[C@@H](C)O[C@H]5[C@H](O)[C@H]3O)[C@H]3COC(=O)[C@H]23)OCO4)cc(OC)c1O [ETOPOSIDE] |  |  | 36 | 73 | 21.1 | 18 | 17.9 | 16.9 | 8.43
Cc1ccc(-c2cc(-c3ccsc3)nc(-c3cc(C)sc3C)c2)o1 | 0 | 0 | 0 | 7 |  |  |  |  | 
Cc1ccc(-c2cc(-c3ccsc3)nc(-c3sccc3C)c2)o1 | 0 | 0 | 0 | 0 |  |  |  |  | 
Cc1ccsc1-c1cc(-c2ccoc2)cc(-c2sccc2C)n1 | 15 | 30 | 0 | 0 |  |  |  |  | 
Clc1ccc(-c2cc(-c3cccs3)nc(-c3cccs3)c2)o1 | 12 | 42 | 0 | 35 | 88.1 | > 100 | 95.5 | 54.8 | 55.2
Clc1ccc(-c2cc(-c3ccsc3)nc(-c3cccs3)c2)o1 | 12 | 50 | 7 | 55 | > 100 | > 100 | > 100 | 26.8 | 43.7
Cc1ccc(-c2cc(-c3cccs3)nc(-c3cccs3)c2)o1 | 0 | 3 | 0 | 8 |  |  |  |  | 
Cc1ccsc1-c1cc(-c2ccco2)cc(-c2ccsc2)n1 | 9 | 52 | 11 | 58 | > 100 | > 100 | 51.1 | 41.8 | 19.2
Cc1ccsc1-c1cc(-c2ccco2)cc(-c2sccc2C)n1 | 88 | 92 | 14 | 23 | 98.2 | > 100 | > 100 | 38.3 | 35.8
c1coc(-c2cc(-c3ccsc3)nc(-c3cccs3)c2)c1 | 5 | 12 | 0 | 34 |  |  |  |  | 
Cc1ccc(-c2cc(-c3cccs3)nc(-c3sccc3C)c2)o1 | 0 | 0 | 15 | 25 |  |  |  |  | 
CC[C@@]1(O)C(=O)OCc2c1cc1n(c2=O)Cc2cc3ccccc3nc2-1 [CAMPTOTHECIN] | 41 | 54 |  |  | 1.46 | 7.42 | 2.77 | 1.1 | 1.85
Cc1ccc(-c2cc(-c3cccs3)nc(-c3cc(C)sc3C)c2)o1 | 0 | 5 | 0 | 0 |  |  |  |  | 
Cc1ccsc1-c1cc(-c2ccco2)cc(-c2cccs2)n1 | 12 | 51 | 9 | 28 | > 100 | > 100 | 56.4 | 59.6 | 17.9
c1csc(-c2cc(-c3ccoc3)cc(-c3ccsc3)n2)c1 | 0 | 0 | 1 | 18 |  |  |  |  | 
Cc1ccc(-c2cc(-c3ccsc3)nc(-c3cccs3)c2)o1 | 0 | 0 | 0 | 2 |  |  |  |  | 
c1csc(-c2cc(-c3ccoc3)cc(-c3cccs3)n2)c1 | 0 | 0 | 15 | 70 | > 100 | > 100 | 50.6 | 23.6 | 8.62
COc1cccc2c1C(=O)c1c(O)c3c(c(O)c1C2=O)C[C@@](O)(C(=O)CO)C[C@@H]3O[C@H]1C[C@H](N)[C@H](O)[C@H](C)O1 [DOXORUBICIN HYDROCHLORIDE] |  |  |  |  | 1.3 |  |  | 1.16 | 1.6
c1coc(-c2cc(-c3ccsc3)nc(-c3ccsc3)c2)c1 | 0 | 0 | 0 | 32 |  |  |  |  | 
Cc1ccsc1-c1cc(-c2ccoc2)cc(-c2ccsc2)n1 | 0 | 13 | 0 | 0 |  |  |  |  | 
Cc1ccsc1-c1cc(-c2ccoc2)cc(-c2cccs2)n1 | 3 | 9 | 7 | 3 |  |  |  |  | 
